Results from publication PMC4973392 (Angewandte Chemie (International ed. in English), 2016).

What was measured:
[1] = biological target: Ubc9-K59A mutant (Homo sapiens, UniProt P63279, K59A); test: sumoylation of fluorescent substrate peptide with Ubc9-K59A mutant; assay type: biochemical; details: at any concentration
[2] = biological target: T1, Ubc9 (Homo sapiens, UniProt P63279); test: 1H-15N HSQC NMR chemical shift perturbation; assay type: binding
Method in brief: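 1H-15N HSQC spectra recorded with 200 μM Ubc9 in a solution saturated with the test compound. Chemical shifts of selected residues were compared between apo and compound-bound protein.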

[3] = biological target: E2-SUMO thioester (Homo sapiens, UniProt P63279); test: E2-SUMO thioester formation with fluorescently labeled SUMO-1; assay type: biochemical; details: at concentrations that correlated well with the IC50
[4] = test system: IκBα sumoylation; test: conjugation of SUMO to full-length recombinant IκBα; assay type: biochemical
[5] = biological target: Ubc9-E42A mutant (Homo sapiens, UniProt P63279, E42A); test: sumoylation of fluorescent substrate peptide with Ubc9-E42A mutant; assay type: biochemical; details: at any concentration
[6] = test system: RanGAP1 sumoylation; test: conjugation of SUMO to recombinant protein fragment of RanGAP1; assay type: biochemical
[7] = biological target: T2, E1-SUMO thioester (Homo sapiens, UniProt Q9UBE0+Q9UBT2); test: E1-SUMO thioester formation with fluorescently labeled SUMO-1; assay type: biochemical; details: at relevant concentrations
T2 sequence (Q9UBE0 1-346): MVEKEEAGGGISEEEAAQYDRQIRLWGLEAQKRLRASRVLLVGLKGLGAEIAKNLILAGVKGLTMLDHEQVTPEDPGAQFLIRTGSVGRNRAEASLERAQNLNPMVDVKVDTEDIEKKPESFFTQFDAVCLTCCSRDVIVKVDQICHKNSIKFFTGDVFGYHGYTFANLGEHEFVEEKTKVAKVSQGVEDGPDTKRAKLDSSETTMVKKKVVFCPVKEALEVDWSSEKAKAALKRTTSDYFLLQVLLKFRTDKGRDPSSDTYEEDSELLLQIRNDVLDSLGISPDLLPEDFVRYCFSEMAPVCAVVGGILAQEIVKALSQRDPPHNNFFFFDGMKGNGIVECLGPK
T2 sequence (Q9UBT2 1-640): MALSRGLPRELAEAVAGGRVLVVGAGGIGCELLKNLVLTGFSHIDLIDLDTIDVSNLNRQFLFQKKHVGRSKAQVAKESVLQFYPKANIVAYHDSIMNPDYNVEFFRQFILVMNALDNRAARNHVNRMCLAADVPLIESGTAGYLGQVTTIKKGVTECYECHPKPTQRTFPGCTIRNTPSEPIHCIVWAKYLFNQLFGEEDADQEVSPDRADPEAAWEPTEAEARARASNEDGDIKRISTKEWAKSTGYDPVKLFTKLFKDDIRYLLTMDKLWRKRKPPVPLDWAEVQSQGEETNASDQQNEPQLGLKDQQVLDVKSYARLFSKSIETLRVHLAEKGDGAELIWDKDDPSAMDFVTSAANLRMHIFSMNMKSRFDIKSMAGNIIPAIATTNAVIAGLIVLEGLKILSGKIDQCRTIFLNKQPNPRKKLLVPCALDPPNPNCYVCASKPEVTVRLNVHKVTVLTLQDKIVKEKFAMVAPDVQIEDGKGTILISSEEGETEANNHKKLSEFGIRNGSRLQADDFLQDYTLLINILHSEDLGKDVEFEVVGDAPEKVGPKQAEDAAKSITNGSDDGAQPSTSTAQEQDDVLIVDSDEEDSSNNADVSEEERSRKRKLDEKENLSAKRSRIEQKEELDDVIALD
Method in brief: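 E1–SUMO thioester formation was followed using fluorescently labeled SUMO-1 in the presence of the test compound. The negative-control lane omitted E1.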

[8] = biological target: T1, Ubc9; assay type: biochemical; details: SUMO-1 conjugation to peptide substrate

T1 sequence (P63279 whole entry): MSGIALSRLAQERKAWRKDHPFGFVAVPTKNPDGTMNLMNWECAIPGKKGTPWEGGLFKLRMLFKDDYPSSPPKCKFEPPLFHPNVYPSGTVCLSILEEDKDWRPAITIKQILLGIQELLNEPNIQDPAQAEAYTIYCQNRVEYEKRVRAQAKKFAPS
Chain of Ubc9-E42A mutant (P63279 whole entry E42A, the tested form may be a part): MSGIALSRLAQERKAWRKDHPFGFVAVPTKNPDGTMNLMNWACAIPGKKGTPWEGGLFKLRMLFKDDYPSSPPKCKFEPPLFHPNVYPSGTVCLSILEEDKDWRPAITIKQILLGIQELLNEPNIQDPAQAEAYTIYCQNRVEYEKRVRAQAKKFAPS
Chain of Ubc9-K59A mutant (P63279 whole entry K59A): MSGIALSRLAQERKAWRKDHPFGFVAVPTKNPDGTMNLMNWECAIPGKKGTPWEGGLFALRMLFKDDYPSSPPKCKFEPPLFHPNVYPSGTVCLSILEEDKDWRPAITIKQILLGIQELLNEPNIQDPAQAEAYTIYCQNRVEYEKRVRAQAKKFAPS
Chain of E2-SUMO thioester (P63279 whole entry): as the sequence (P63279 whole entry) above

Oc1ccccc1-c1ccccc1O [compound 1, 2,2′-bisphenol]
inhibition of Ubc9 K59A mutant [1]: neither mutant was inhibited
binding to Ubc9 in solution (chemical shift perturbations) [2]: specific binding
effect on formation of the E2-SUMO thioester [3]: inhibited
effect on conjugation of SUMO to IκBα [4]: inhibited
inhibition of Ubc9 E42A mutant [5]: neither mutant was inhibited
effect on conjugation of SUMO to RanGAP1 fragment [6]: inhibited
effect on formation of the E1-SUMO thioester [7]: no effect
IC50 [8]: 5.8 ± 0.1 mM
